From PubChem
NPY Y1 blocker: blocks the human neuropeptide Y Y1 receptor; 1% of 200,000 active; AID 1040; P25929; HEK293-CNG Y1 cells, membrane potential fluorescence; NPY at EC95, then isoproterenol; inhibition, % at 3.6 µM;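 active means inhibition above the campaign mean inhibition of all tested compounds plus 3 SD, cut at about 20% in these data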
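Material: HEK293 Y1/CNG channel cell line; also added: NPY (25 nM), isoproterenol (1 µM), Ro 20-1724 (25 µM); doses: one concentration, 3.6 µM, in 0.4% DMSO; schedule: compound incubation 1 h at room temperature, readout 45 min post-stimulation; technique: membrane potential fluorescence; measure: fluorescence ratio normalized to % inhibition between controls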
NPY-Y2 PAM-ag: potentiates or activates human NPY-Y2 receptor; P49146; cells expressing NPY-Y2, potentiator/agonist read-out; activation, % at 3.6 µM; 0.45% of 220,000 active; AID 1359; in the data active means activation above about 27%;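 further: cells stimulated with NPY near EC25 plus isoproterenol at EC100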
Target sequence (P49146 whole entry, looked up): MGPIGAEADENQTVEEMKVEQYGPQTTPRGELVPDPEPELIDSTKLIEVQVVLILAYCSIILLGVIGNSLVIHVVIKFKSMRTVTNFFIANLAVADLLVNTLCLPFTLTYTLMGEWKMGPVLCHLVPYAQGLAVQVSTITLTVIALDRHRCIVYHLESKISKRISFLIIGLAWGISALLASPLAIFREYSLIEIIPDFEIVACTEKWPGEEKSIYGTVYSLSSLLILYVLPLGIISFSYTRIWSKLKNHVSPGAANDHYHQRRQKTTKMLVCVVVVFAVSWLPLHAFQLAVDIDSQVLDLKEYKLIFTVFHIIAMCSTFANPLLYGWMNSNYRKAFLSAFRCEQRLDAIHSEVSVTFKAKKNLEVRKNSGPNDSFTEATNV
NPY Y2 blocker: antagonists of human neuropeptide Y receptor Y2. P49146. NPY-Y2 expressing cells, antagonist mode. inhibition, % at 2.7 µM. 0.99% of 140,000 active. AID 793; in the data active means inhibition above about 17%
NPY1 pot ag: potentiators or agonists of human neuropeptide Y receptor Y1; P25929; NPY-Y1 expressing cells, potentiator/agonist activation; activation, % at 3.6 µM; 0.37% of 220,000 active; AID 1304; in the data active means activation above about 33%, passing the limit was not always enough;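 further: cells stimulated with NPY at EC10 then isoproterenol at EC100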
Of the large screens only hits and unclear results are named; the others gave an inactive call; ! = not confirmed by another sample. Only some compounds are listed: those with a hit (about 1.9% of all), similar ones and a draw of the others.

C=CCc1cc(C)ccc1OCC(O)CN1CCN(c2ccccc2)CC1 (stereo not given)	NPY-Y2 PAM-ag 56, NPY1 pot ag 54
COc1ccc2nc3cc(Cl)ccc3c(Nc3cc(C(C)C)c(O)cc3C)c2c1	NPY-Y2 PAM-ag 59, NPY1 pot ag 62 (no result: NPY Y1 blocker, NPY Y2 blocker)
c1ccc2c(c1)CCN(c1nc(CN3CCOCC3)nc3sc4c(c13)CCCC4)C2	NPY Y1 blocker 23, NPY Y2 blocker 23
CSC1=NCCN1S(=O)(=O)c1ccc(F)cc1	none (no result: NPY Y2 blocker)
CC(C)NCC(O)COc1ccc(CC(N)=O)cc1 (stereo not given)	none
Cc1noc(C)c1C(=O)NCc1ccccc1F	none (no result: NPY Y2 blocker)
CCOC(=O)c1c(C)[nH]c(C)c1C(=O)CSc1nnc(-c2ccco2)n1Cc1ccccc1	none
COc1ccc(-c2cc(C(=O)Nc3nc4c(C)cccc4s3)c3ccccc3n2)cc1OC	NPY Y1 blocker 47, NPY Y2 blocker 45
Nc1nonc1C(=O)NCCNCc1cc(Br)ccc1OCc1ccccc1F	NPY Y1 blocker 44, NPY Y2 blocker 43
Cc1ccc(-c2nc(NCc3ccc(F)cc3)n(S(C)(=O)=O)n2)cc1	none (no result: NPY Y2 blocker)
Cc1ccnc(NS(=O)(=O)c2ccc(NC(=O)c3cc(-c4ccc(Br)cc4)nc4ccccc34)cc2)n1	none
Clc1cc(Cl)cc(C2=NCCC(c3ccccc3)O2)c1 (stereo not given)	none
CCC(C)(C)NC(=O)c1cc(S(=O)(=O)N2CCCCC2)ccc1N1CCOCC1	none (no result: NPY Y2 blocker)
O=C(COC(=O)c1cc(NS(=O)(=O)c2cccs2)ccc1O)Nc1ccccc1	none (no result: NPY Y1 blocker, NPY Y2 blocker)
COC(=O)C1=C(N)c2c(F)cccc2C1(C#N)c1ccc(F)cc1 (stereo not given)	none
C/C(=C\C(=O)c1ccc(Br)cc1)NCc1ccc2c(c1)OCO2	NPY Y1 blocker 21
Cc1ccc(Nc2nc(-c3ccc(O)c(O)c3)cs2)nc1	NPY-Y2 PAM-ag 51, NPY1 pot ag 44 (no result: NPY Y2 blocker)
CCc1cccc(CC)c1NC(=O)COC(=O)C1(c2ccc(Cl)cc2)CCCC1	NPY Y1 blocker 40, NPY Y2 blocker 19
Cc1cc(N=Nc2ccccc2)c(NCC(O)C(O)C(O)CO)cc1C (stereo not given)	NPY-Y2 PAM-ag 57, NPY1 pot ag 73 (no result: NPY Y2 blocker)
O=C(CSc1nnc2ccccn12)NNC(=O)c1ccc(Br)cc1	none (no result: NPY Y2 blocker)
COC(=O)CSc1nnc(-c2ccc(S(=O)(=O)N3CCCCC3)cc2)o1	NPY-Y2 PAM-ag 42, NPY1 pot ag 63
CC(O)CNCCNCc1c(OCc2ccccc2)ccc2ccccc12 (stereo not given)	NPY Y1 blocker 96, NPY Y2 blocker 38
COc1ccc(-n2cc(CNCCCN3CCCC3=O)c(-c3ccccc3Cl)n2)cc1	NPY Y1 blocker 20 (no result: NPY Y2 blocker)
Cc1ccn2c(Nc3ccccc3C)c(-c3ccccn3)nc2c1	NPY-Y2 PAM-ag 30, NPY1 pot ag 41 (no result: NPY Y2 blocker)
COc1ccc(C(=O)Oc2cc3c4c(c2)C(C)=CC(C)(C)N4C(=O)C3=O)cc1OC	none
OC(COc1ccccc1Cl)CN1CCN(CC(O)COc2ccccc2Cl)CC1 (stereo not given)	NPY-Y2 PAM-ag 48, NPY1 pot ag 86
CCOc1cc(S(=O)(=O)N2CCN(Cc3ccccc3)CC2)ccc1Br	none
O=C1CC(C(=O)Nc2ccc(Cl)cc2[N+](=O)[O-])C2(CCCCC2)O1 (stereo not given)	none
O=C(Nc1ccon1)c1cccc(S(=O)(=O)N2CCCCC2)c1	none (no result: NPY Y2 blocker)
CSc1ncccc1C(=O)OCC(=O)c1cccc(Br)c1	none (no result: NPY Y2 blocker)
Cc1ccc(S(=O)(=O)NCCNc2ccc([N+](=O)[O-])cc2C(F)(F)F)cc1	NPY-Y2 PAM-ag 35
O=C(c1ccccc1)c1n[nH]c(-c2ccccc2)cc1=O	none (no result: NPY Y2 blocker)
C=CCc1ccccc1OCC(CN1CCCCC1)OC(C)=O (stereo not given)	NPY-Y2 PAM-ag 104, NPY1 pot ag 112
O=C(OCC(=O)c1c[nH]c2ccccc12)c1ccc(Br)o1	NPY-Y2 PAM-ag 70, NPY1 pot ag 63
C/C(=N\Nc1ccc([N+](=O)[O-])cc1)c1ccc(N2CCOCC2)cc1	none (no result: NPY Y1 blocker, NPY Y2 blocker)
C=CCn1c(SCc2c(C)noc2C)nc2ccccc2c1=O	NPY Y1 blocker 64, NPY Y2 blocker 29
Cc1cccc(NC(=O)CCC(=O)Nc2nnc(C(F)(F)F)s2)c1	none (no result: NPY Y1 blocker, NPY Y2 blocker)
O=C1C(NS(=O)(=O)c2ccccc2)=C(N2CCN(c3ccc(F)cc3)CC2)C(=O)c2ccccc21	NPY-Y2 PAM-ag 87, NPY1 pot ag 89 (no result: NPY Y1 blocker, NPY Y2 blocker)
Cc1c(CN(C)C)c2c(n1C)C(=O)c1ccc(Br)cc1-2	none
CC(C)CCN(C(=S)NC(=O)C1CCCCC1)c1c(N)n(Cc2ccccc2)c(=O)[nH]c1=O	none (no result: NPY Y2 blocker)
CCOc1ccc(NC(=O)CNC(=O)c2cccs2)cc1	none (no result: NPY Y2 blocker)
Fc1ccc(-c2[nH]ncc2CN(CC2CCC2)CC2CCCO2)c(F)c1 (stereo not given)	none (no result: NPY Y2 blocker)
CCC(Oc1nc2ccccc2nc1-c1ccccc1NC(C)=O)C(=O)c1ccccc1 (stereo not given)	NPY Y1 blocker 33, NPY Y2 blocker 20
O=C(Nc1nc2ccccc2s1)c1ccc(N2CCCCC2)c([N+](=O)[O-])c1	none
Cc1[nH]nc(-c2ccc(O)cc2O)c1-c1ccc(Cl)cc1	NPY-Y2 PAM-ag 48
Cc1ccc(S(=O)(=O)N2CC3CCCN3c3ccc(C(F)(F)F)cc32)cc1 (stereo not given)	NPY-Y2 PAM-ag 28
CC(=O)Nc1ccc(Nc2nc(C)c([N+](=O)[O-])c(Nc3ccc(NC(C)=O)cc3)n2)cc1	none
COc1ccc(NC(=O)c2cccnc2SC)cc1OC	none (no result: NPY Y2 blocker)
NC(=O)C(=O)NCCCN1CCOCC1	none (no result: NPY Y2 blocker)
CCCc1nc2ccccc2c(=O)n1-c1ccc(C(=O)OCC)cc1	none (no result: NPY Y2 blocker)
COc1ccc(OC)c(CNC(=O)Cc2c(C(=O)O)[nH]c3ccccc23)c1	NPY1 pot ag 64
CC(C)(C)NCC(O)CON=C1c2ccccc2-c2ccccc21 (stereo not given)	NPY-Y2 PAM-ag 100, NPY1 pot ag 104 (no result: NPY Y2 blocker)
COc1ccc(N=CC2=C(Nc3ccc(OC)cc3)c3c(C)nn(-c4ccccn4)c3CC2)cc1	NPY Y1 blocker 21
COc1cccc(-c2[nH]nc3c2C(c2ccc(C)o2)C(C#N)=C(N)O3)c1 (stereo not given)	NPY Y1 blocker 29, NPY Y2 blocker 21
COc1ccccc1NC(=O)c1cc2cc(Br)ccc2cc1O	NPY-Y2 PAM-ag 86, NPY1 pot ag 96 (no result: NPY Y1 blocker, NPY Y2 blocker)
O=C(O)CCSc1nnc(-c2ccc3c(c2)OCO3)o1	none
